Source: PubChem BioAssay
SIRT5 block – SIRT5 desuccinylase inhibitors, primary screen, biochemical, fluorescence imaging, single point, set 5; NAD-dependent protein deacylase sirtuin-5, mitochondrial (Homo sapiens), Q9NXA8; Purified SirT5, succinyl-peptide AMC, trypsin-coupled fluorescence; inhibition, % at 15 µM; 330,000 compounds, 1.1% hits; AID 652115, 2013; in the data active = inhibition above about 15%
Target sequence (Q9NXA8 whole entry, looked up): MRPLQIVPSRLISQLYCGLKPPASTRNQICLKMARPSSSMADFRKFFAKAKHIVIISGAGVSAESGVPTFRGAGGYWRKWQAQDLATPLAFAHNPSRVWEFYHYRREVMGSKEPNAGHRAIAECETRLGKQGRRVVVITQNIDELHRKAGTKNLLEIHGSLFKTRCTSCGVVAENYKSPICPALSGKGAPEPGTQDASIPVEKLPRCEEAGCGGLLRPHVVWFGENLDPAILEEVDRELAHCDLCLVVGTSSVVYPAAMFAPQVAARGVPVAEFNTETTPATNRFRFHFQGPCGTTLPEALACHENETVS
DENV2 CPE rescue – inhibitors of DENV2 cytopathic effect, primary screen, cell-based, plate reader, single concentration; DENV2-infected cells, cytopathic effect rescue; CPE inhibition, % at 9.99 µM; 350,000 compounds, 1.7% hits; AID 651640, 2012; in the data active = CPE inhibition above about 20%, passing the limit was not always enough; tested in BHK-21 cells
FGF22 binding – binders of human FGF22 protein, primary screen, FGF22 synaptogenesis inhibitor project, biophysical, thermal shift, single point. 340,000 compounds, 1.5% hits. AID 651658, 2012. recombinant FGF22 thermal shift, SYPRO orange fluorescence; percent of sucrose octasulfate shift, DMSO zero. activity (Tm shift, normalised), % at 9.99 µM;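 active = mean Tm shift, scaled 0 neutral to 100 positive control, at about 1.3% or above, every replicate too, limit read from the data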
Target sequence (Q9HCT0 whole entry, looked up): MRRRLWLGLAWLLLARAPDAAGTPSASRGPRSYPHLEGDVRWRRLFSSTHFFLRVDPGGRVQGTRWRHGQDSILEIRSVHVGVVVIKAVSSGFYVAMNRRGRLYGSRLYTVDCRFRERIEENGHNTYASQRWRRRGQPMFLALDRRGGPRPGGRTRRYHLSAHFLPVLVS
FN deposit inh – inhibitors of fibronectin matrix deposition, primary screen, AH1F cells, Alexa488-fibronectin fluorescence, plate reader | AH1F fibroblasts, overnight | inhibition, % at 12.6 µM | 350,000 compounds, 0.086% hits;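 active = mean inhibition across replicates of 30% or more, regardless of how many single replicates reach that level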
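test system = AH1F fibroblasts assembling fluorescent fibronectin matrix | quantity = 10000 AH1F cells per well | buffer or medium = DMEM plus 2% serum, read in PBS | doses = single dose, pinned | incubation = 1 h cell attachment, overnight exposure to compound and label | detection = fluorescence at 485 nm excitation, 525 nm emission | read-out basis = inhibition from reduced deposited-fibronectin fluorescence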
Xi reactivation – activators of inactive X chromosome reactivation, primary screen, imaging, XiGFP fibroblasts, GFP high-content imaging, set 2; activation, % at 7.58 µM; AID 743238, 2013; XiGFP mouse fibroblasts, % GFP-positive cells imaging, 3 d; cells co-treated with 5-aza-dC sensitizer; scaled so ellipticine positive control = 100%; 360,000 compounds, 0.055% hits;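 active = mean normalized replicate activation at least 10% and every replicate at or above 10%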
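Schedule: 3 d treatment, 15 min room-temperature fixation; system: 68-5-11 XiGFP fibroblast line; buffer or medium: DMEM plus 5-aza-dC sensitizer; control set: ellipticine 6 µM positive control; compound: one concentration, pinned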
ARNT TACC3 PPI – disruptors of ARNT/TACC3 protein interaction, primary screen, biochemical, AlphaScreen, single concentration; inhibition, % at 9.99 µM; 390,000 compounds, 0.66% hits; AID 623870, 2012; Transforming acidic coiled-coil-containing protein 3 (Homo sapiens), Q9Y6A5; AlphaScreen His-ARNT PAS-B/GST-TACC3 binding, luminescence; TACC3 fragment carries E629A point mutation;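 active = mean inhibition of replicates at least 50% and at least half of replicates each reaching 50%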
Hits are given with their value; i = inactive; nt = no result given; ! = not confirmed by another sample. The list is not random: actives were taken first. Their share in the collection is about 3.8%.

SMILES	SIRT5 block	DENV2 CPE rescue	FGF22 binding	FN deposit inh	Xi reactivation	ARNT TACC3 PPI
CCC(=O)NC[C@@H]1[C@@H](c2ccccc2)[C@@H](CO)N1C(=O)C1CCC1	i	i	i	nt	i	i
CC(C)NC(=O)NNC(=O)c1nn(-c2ccc(F)cc2)ccc1=O	22	i	i	i	i	i
c1cnc2ncc3sccc3c2c1	i	i	43	i	i	i
O=C(O)c1cccnc1C(=O)O	nt	i	i	nt	nt	50.4
CCC(=O)Nc1ccc2c(c1)OC[C@@H](C)N(Cc1ccccc1F)C[C@H](C)[C@@H](OC)CN(C)C2=O	i	i	i	i	i	i
COc1ccc(CN=C2NN=C(c3cccc(OC)c3)CS2)cc1	i	i	43	i	i	i
O=C(COc1ccc(Cl)cc1)NNC(=O)c1ccccn1	nt	nt	nt	nt	nt	i
O=C(Nc1ccc(F)cc1)c1nc(S(=O)(=O)Cc2ccccc2)ncc1Cl	i	i	i	i	i	i
CC(C)NC(=O)Nc1ccc2c(c1)CC(=O)N([C@@H](C)CO)C[C@@H](C)[C@@H](CN(C)C(=O)NC1CCCCC1)O2	18	i	nt	nt	i	i
COc1ccc(S(=O)(=O)Nc2ccc3c(c2)C(=O)N([C@@H](C)CO)C[C@@H](C)[C@H](CN(C)Cc2ccncc2)O3)cc1	i	i	i	i	i	i
Cc1noc(C)c1S(=O)(=O)Nc1ccc2c(c1)C(=O)N([C@@H](C)CO)C[C@H](C)[C@H](CN(C)C(=O)CCCN(C)C)OCCCC[C@H](C)O2	nt	73	i	nt	i	i
CCN(CC)C(=O)C(=O)c1cn(CC(=O)NCC2CCCO2)c2ccccc12 (centres undefined)	i	i	44	i	i	i
CCCc1c(C(=O)OCC)[nH]c2c1C(=O)CCC2	29	i	i	i	i	i
O=C(NNC(=S)Nc1cccc2ccccc12)c1cccc(Br)c1	nt	nt	nt	nt	nt	29
CC(C(=O)Nc1cccc(S(=O)(=O)N2CCOCC2)c1)N1CCN(c2ccc(F)cc2)CC1 (centres undefined)	16.1	i	i	i	i	i
C=CCN(c1ccccc1)S(=O)(=O)c1cccc(C(=O)NCc2ccncc2)c1	i	i	i	i	i	i
CCOC(=O)c1ccc(Oc2cn[nH]c2-c2ccc(O)cc2O)cc1	i	i	nt	i	i	i
CCN(CC)C(=O)[C@H]1CC(CC(=O)NCCc2ccccn2)C(=O)N2CCc3c([nH]c4ccccc34)[C@]12C (some centres undefined)	nt	i	43.0	i	i	i
Cc1cc(C)cc(Cn2cc(CN3CC(N4CCN(CCO)CC4)CS3(=O)=O)nn2)c1 (centres undefined)	29	i	i	i	i	nt
CC(C)C#Cc1ccc2c(c1)O[C@H](CN(C)Cc1ccncc1)[C@H](C)CN([C@@H](C)CO)S2(=O)=O	nt	i	i	i	i	i
COc1ccc(NC(=O)N[C@H]2CC[C@H](CCn3cc(-c4ccccn4)nn3)O[C@H]2CO)cc1	i	i	i	i	i	i
CC(C)NC(=O)N(C)C[C@H]1Oc2ccccc2C(=O)N(C)C[C@@H]1C	nt	nt	nt	i	i	nt
CCCCOc1ccc(C(=O)NCCOc2cccc(OC)c2)cc1	i	53	i	i	i	i
CC=Cc1ccc2n(c1=O)C[C@@H]1[C@@H](CO)[C@H](C(=O)N[C@@H](C)c3ccccc3)N(C)[C@H]21 (mixture of isomers)	i	i	i	nt	i	i
O=C(O)CCC(=O)N1CCCC1	i	i	43	i	i	nt
SMILES	SIRT5 block	DENV2 CPE rescue	FGF22 binding	FN deposit inh	Xi reactivation	ARNT TACC3 PPI
Cc1ccc(CNC(C)c2ccccc2)cc1 (centres undefined)	nt	nt	nt	i	i	i
C[C@H](CO)N1C[C@H](C)[C@H](CN(C)S(=O)(=O)c2cccs2)Oc2c(NC(=O)C3CCCCC3)cccc2C1=O	17	i	i	i	i	i
O=C(Nc1ccc2c(c1)OCO2)N[C@@H]1CC[C@H](CCNC(=O)C2CC2)O[C@@H]1CO	i	i	i	i	i	i
CCN(CC)CCOC(=O)/C=C/c1ccccc1	i	i	i	i	i	i
C/C=C/c1ccc([C@H]2[C@@H](CO)N[C@@H]2CNC(=O)Cc2ccccc2)cc1	i	i	nt	i	i	nt
Cc1cc(OCC(=O)NCCc2ccc(Cl)cc2)c2c(C)cc(=O)oc2c1	i	i	43.0	i	i	i
CCN(CC)S(=O)(=O)c1ccc(NC(=S)NC(=O)C(C)C)cc1	i	i	i	i	i	i
COc1ccc(S(=O)(=O)N(C)C[C@@H]2OCCCC[C@H](C)Oc3ccc(NS(=O)(=O)c4ccc(Cl)cc4)cc3C(=O)N([C@H](C)CO)C[C@@H]2C)cc1	i	i	i	i	i	nt
C[C@H]1CN([C@@H](C)CO)S(=O)(=O)c2ccc(Br)cc2O[C@H]1CN(C)C(=O)CN(C)C	i	37.7!	i	i	i	i
Nc1ccn([C@@H]2O[C@H](C(=O)N3CCN(c4ccc(Cl)cn4)CC3)[C@@H](O)[C@H]2O)c(=O)n1	i	i	i	i	nt	nt
